# XiGFP reactiv – reactivates the inactive X chromosome in mouse fibroblasts. XiGFP mouse fibroblasts, % GFP-positive cells imaging, 3 d; cells co-treated with 5-aza-dC sensitizer; scaled so ellipticine positive control = 100%. activation, % at 7.58 µM. actives 0.055% (n = 360,000). AID 743238;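 active = mean normalized replicate activation at least 10% and every replicate at or above 10%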;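 also: 0% = median of on-plate neutral control wells and 100% = ellipticine 6 µM median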
#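 System: XiGFP fibroblasts, SV40-immortalized. Medium: DMEM plus 5-aza-dC sensitizer. Doses: single point. Timing: 3 d treatment, 15 min room-temperature fixation. Control set: ellipticine 6 µM.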
# ERAP1 HTS inh – ERAP1 (human) enzyme inhibition. Q9NZ08. recombinant ERAP1, Leu-AMC fluorescence, 60 min. inhibition, % at 10.7 µM. actives 0.15% (n = 340,000). AID 652197;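 active = mean replicate inhibition of at least 30%, or all replicates individually reaching that 30% level; inactive = mean below 30% and not every replicate reaching it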;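 also: 0% = neutral control wells and 100% = L-leucinethiol positive control wells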
# Target sequence (Q9NZ08 whole entry, looked up): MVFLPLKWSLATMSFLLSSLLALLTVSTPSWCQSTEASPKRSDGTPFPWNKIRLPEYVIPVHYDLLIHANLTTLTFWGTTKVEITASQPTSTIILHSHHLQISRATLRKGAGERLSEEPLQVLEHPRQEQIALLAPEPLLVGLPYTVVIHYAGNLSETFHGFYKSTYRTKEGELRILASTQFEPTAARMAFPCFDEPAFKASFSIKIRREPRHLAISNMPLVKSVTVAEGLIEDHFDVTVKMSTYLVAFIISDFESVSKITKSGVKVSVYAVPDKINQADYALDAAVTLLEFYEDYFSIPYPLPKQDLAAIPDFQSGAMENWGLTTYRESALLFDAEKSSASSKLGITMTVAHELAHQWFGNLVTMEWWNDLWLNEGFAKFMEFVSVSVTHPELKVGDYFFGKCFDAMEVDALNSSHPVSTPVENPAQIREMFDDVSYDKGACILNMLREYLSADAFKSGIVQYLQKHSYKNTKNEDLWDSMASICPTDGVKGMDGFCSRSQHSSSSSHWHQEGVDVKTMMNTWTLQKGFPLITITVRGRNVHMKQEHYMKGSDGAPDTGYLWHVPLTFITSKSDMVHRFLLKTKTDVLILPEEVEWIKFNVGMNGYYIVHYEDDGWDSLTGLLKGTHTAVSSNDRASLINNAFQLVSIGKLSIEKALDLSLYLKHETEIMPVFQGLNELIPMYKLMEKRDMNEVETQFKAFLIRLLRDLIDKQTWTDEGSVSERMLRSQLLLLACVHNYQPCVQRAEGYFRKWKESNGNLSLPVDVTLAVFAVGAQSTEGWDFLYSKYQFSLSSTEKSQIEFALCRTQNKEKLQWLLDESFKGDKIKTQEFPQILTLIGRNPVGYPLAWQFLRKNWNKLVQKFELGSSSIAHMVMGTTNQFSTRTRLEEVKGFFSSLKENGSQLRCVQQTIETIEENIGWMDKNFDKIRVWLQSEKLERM
# CaV13 ICDI inh – Primary screen for inhibitors of IQ motif and Ca2+-dependent inactivation inhibitor domain binding in CACNA1D, Förster resonance energy transfer in living cells, …; inhibition, % at 12.3 µM; actives 0.098% (n = 340,000); HEK cells, CFP/YFP FRET ICDI-IQ, plate reader, 10 min; percent FRET-ratio fall versus neutral wells;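 active = mean replicate inhibition of at least 30% and at least 1% of replicates passing that level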;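 also: 0% = median of the neutral control wells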
# PvdQ acylase – blocks Pseudomonas aeruginosa PvdQ acylase activity; inhibition, % at 10 µM; actives 0.063% (n = 340,000); AID 488965; purified PvdQ acylase, fluorescence plate reader; in the data active = inhibition above about 30%, passing the limit was not always enough;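 also: 0% = vehicle neutral wells and 100% = reference inhibitor wells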
# Starred values were filed as active, the others as inactive; nt = no result shown. Hits are enriched below; roughly 0.27% of the tested compounds scored in any of these assays.
SMILES,XiGFP reactiv,ERAP1 HTS inh,CaV13 ICDI inh,PvdQ acylase
COC(=O)C1C(OC(=O)c2ccccc2)CC2CCC1[N+]2(C)C (stereo not given),nt,51*,nt,nt
CNC(=O)OCCc1n(C)cc[n+]1C,0,102*,-3,0
COc1ccc2c3c([nH]c2c1)C(C)=NCC3,0,22,-7,-14
FC(F)(F)CN1C[C@@H]2C(c3ccc(Br)cc3)[C@H](C1)N2CC1CC1 (stereo not given in full),0,nt,nt,nt
C[C@H]1OC[C@@H](C[N+](C)(C)C)O1,0,104*,-4,-15
C=CCN1[C@@H]2CN(C(=O)NC(C)C)C[C@H]1C2c1ccc(Br)cc1 (stereo not given in full),1,nt,nt,nt
c1cc2c(cc1[C@H]1OC[C@H]3[C@@H]1CO[C@H]3c1ccc3c(c1)OCO3)OCO2,0,1,11,-11
CN1CC[C@]23c4c5ccc(O)c4OC2[C@H](O)C=CC3[C@H]1C5 (stereo not given in full),nt,-4,nt,1
CCC(=O)C(CCN1CCOCC1)(c1ccccc1)c1ccccc1,0,nt,-4,-3
CC(C)OP(=O)(O)NC(=O)c1ccccc1,0,5,167*,-11
CCOc1cc(C=C2C(=O)NC(=S)NC2=O)ccc1O,0,16,-6,-2
CC1=NCCc2c1[nH]c1cc(O)ccc21,0,53*,-28,10
Fc1ccc(CN2CC3NC(C2)C3c2ccc(Br)cc2)cc1 (stereo not given),0,nt,nt,nt
C[N+]1(CC2COC(c3ccco3)O2)CCCCC1 (stereo not given),0,80*,3,3
Nc1c(Br)cc2c3c(cccc13)-c1ccccc1-2,27*,0,-17,nt
O=c1ccc2cc(O[C@@H]3O[C@H](CO)[C@@H](O)[C@H](O)[C@H]3O)c(O)cc2o1,0,154*,2,-9
CC(=O)N1C[C@@H]2C(c3ccccc3)[C@H](C1)N2C (stereo not given in full),0,nt,nt,nt
CC(C)(C#CC(=O)O)OOC(c1ccccc1)(c1ccccc1)c1ccccc1,0,41*,-4,-10
COC(=O)C1C2CC[C@@H](CC1OC(=O)c1ccccc1)N2 (stereo not given in full),nt,nt,nt,-17
CN1[C@@H]2CN(CC3CC3)C[C@H]1C2c1ccc(Br)cc1 (stereo not given in full),0,nt,nt,nt
CC(C)NC(=O)N1CC2C(c3ccccc3)C(C1)N2C (stereo not given),0,nt,nt,nt
CC(C)NC(=O)N1C[C@@H]2N[C@H](C1)C2c1ccccc1 (stereo not given in full),0,nt,nt,nt
COc1ccc(C=C2C(=O)NC(=S)NC2=O)cc1OC,0,37*,-9,12
COc1ccc2c3c1OC1C(O)C=CC4C(C2)[N+](C)(C)CCC341 (stereo not given),0,58*,-18,-12
N#CC1=C(N)Oc2cc(O)ccc2C1c1ccc2c(c1)OCO2 (stereo not given),0,-3,144*,1
SMILES,XiGFP reactiv,ERAP1 HTS inh,CaV13 ICDI inh,PvdQ acylase
N#Cc1c(N2CCNCC2)nc(-c2ccco2)c2c1CCCC2,0,45*,-5,-6
C[N+](C)(C)CC1CCCC(C[N+](C)(C)C)C1=O (stereo not given),1,75*,-5,-5
O=C(Cc1cccnc1)N1CCCCN2[C@@H](CO)[C@H](c3ccc(C#CC4CC4)cc3)[C@@H]2C1,nt,4,nt,nt
COC(=O)[C@@H]1[C@@H](CO)[C@@H]2Cn3c(ccc(C4=CCCCC4)c3=O)[C@H]1N2Cc1ccccc1OC,2,-1,nt,nt
CC(C)[N+](C)(CCC(C(N)=O)(c1ccccc1)c1ccccc1)C(C)C,0,96*,-5,-5
O=C(c1cccc2ccccc12)C1CCCN(Cc2ccon2)C1 (stereo not given),27*,-2,-5,-7
FC(F)(F)CN1C[C@@H]2C(c3ccccc3)[C@H](C1)N2CC1CC1 (stereo not given in full),0,nt,nt,nt
CCN(CC)P(c1n(C)cc[n+]1C)N(CC)CC,0,103*,-7,0
CN(C)C(=O)OCc1n(C)cc[n+]1C,nt,nt,-8,6

# Screening results (PubChem BioAssay)
